According to article PMC5901702 (Journal of biomolecular screening, 2012):

Columns and labels:
rat IDE [1] = target: T1, rat IDE (Rattus norvegicus, UniProt P35559); test: ATP effect on rat IDE activity and activators; type: biochemical
T1 sequence (P35559 1-1019): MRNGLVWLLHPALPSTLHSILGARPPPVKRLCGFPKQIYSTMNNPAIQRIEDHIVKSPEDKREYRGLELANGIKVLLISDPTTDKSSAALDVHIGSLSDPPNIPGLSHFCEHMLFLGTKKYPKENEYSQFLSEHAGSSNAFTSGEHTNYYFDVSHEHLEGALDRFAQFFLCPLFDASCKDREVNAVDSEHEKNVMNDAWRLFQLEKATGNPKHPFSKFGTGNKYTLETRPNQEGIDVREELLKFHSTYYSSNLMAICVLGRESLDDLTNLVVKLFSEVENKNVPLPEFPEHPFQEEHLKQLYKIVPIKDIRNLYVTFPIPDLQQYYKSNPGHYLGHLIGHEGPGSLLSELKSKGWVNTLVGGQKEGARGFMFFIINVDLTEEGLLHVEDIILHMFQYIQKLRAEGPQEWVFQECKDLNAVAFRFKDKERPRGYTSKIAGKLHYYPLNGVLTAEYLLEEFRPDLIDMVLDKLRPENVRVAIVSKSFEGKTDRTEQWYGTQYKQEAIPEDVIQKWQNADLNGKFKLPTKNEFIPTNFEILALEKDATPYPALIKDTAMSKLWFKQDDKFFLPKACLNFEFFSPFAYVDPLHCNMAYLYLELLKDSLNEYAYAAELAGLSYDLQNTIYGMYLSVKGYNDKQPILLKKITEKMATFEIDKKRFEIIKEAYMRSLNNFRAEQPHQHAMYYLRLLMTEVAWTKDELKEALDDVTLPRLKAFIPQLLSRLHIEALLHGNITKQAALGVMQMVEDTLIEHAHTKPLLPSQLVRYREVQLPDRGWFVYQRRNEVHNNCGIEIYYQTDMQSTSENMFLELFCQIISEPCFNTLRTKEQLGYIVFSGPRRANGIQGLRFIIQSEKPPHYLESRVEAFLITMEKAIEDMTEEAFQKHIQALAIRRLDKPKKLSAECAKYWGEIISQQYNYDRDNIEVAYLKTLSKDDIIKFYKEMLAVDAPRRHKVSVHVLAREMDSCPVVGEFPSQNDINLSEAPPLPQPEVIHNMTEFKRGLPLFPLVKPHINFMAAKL
Summary of the method: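 Rat IDE (87.7 nM) with 50 µM a-factor–based internally quenched fluorogenic substrate in 50 mM Tris pH 7.5 containing BSA and 1 mM ATP. Compounds were used at optimal levels taken from Tris/BSA dose-response curves. ATP titration (0–10 mM) was also run in 0.1 M KPi pH 7.6 or Tris/BSA. Activity is % of water- or DMSO-treated control, n = 4.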

rat IDE [2] = target: T1, rat IDE; test: Native PAGE mobility shift of rat IDE; type: binding; details: ATP 3 mM
Summary of the method: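 Rat IDE was preincubated 60 min at 37 °C with compound (100 µM) or ATP (3 mM). It was mixed 1:1 with 2× native sample buffer (0.6 M Tris-HCl pH 6.8, 20% glycerol, bromophenol blue), run on 10% native PAGE at 4 °C and silver-stained.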

rat IDE [3] = target: T1, rat IDE; test: Dose-response of rat IDE activation; type: biochemical; details: rat IDE activation, a-factor–based substrate
Summary of the method: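 Rat IDE (10 µg/mL) in 0.1 M KPi pH 7.6 was preincubated 10 min at 37 °C with activator (up to 1 mM), then mixed 1:1 with a-factor–based fluorogenic substrate (50 µM final). Fluorescence (320 ex) was read over 60 min and rate taken from the 15–30 min window. Baseline was subtracted and rates normalized to trypsin/pronase E full digestion. AC50 came from best-fit curves, or [Max]50 where the curve was not sigmoidal.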

Row | ATP-dependent activation of IDE (rat IDE [1]; KPi buffer, assay conditions used for HTS) | maximum activating concentration (rat IDE [1]; Tris/BSA buffering system) | native PAGE mobility shift of IDE (rat IDE [2]) | dose-response profile (rat IDE [3]) | Structure (SMILES)
1 | not observed | approximately 1 mM | did not observe a mobility shift | – | Nc1ncnc2c1ncn2[C@@H]1O[C@H](COP(=O)(O)OP(=O)(O)OP(=O)(O)O)[C@@H](O)[C@H]1O [ATP, adenosine triphosphate, reference compound]
2 | – | – | – | hormetic response | Cc1ccc(C(=O)Nc2ccc(S(=O)(=O)O)c3cc(S(=O)(=O)O)cc(S(=O)(=O)O)c23)cc1NC(=O)c1cccc(NC(=O)Nc2cccc(C(=O)Nc3cc(C(=O)Nc4ccc(S(=O)(=O)O)c5cc(S(=O)(=O)O)cc(S(=O)(=O)O)c45)ccc3C)c2)c1 [suramin, reference compound]
